According to ChEMBL document CHEMBL3739367, “Design and synthesis of fused tetrahydroisoquinoline-iminoimidazolines” (Eur J Med Chem, 2015):

Columns and labels:
Adenosine receptor A2a = Adenosine receptor A2a (Homo sapiens, UniProt P29274); assay: Displacement of [3H]-[…] from human adenosine A2A receptor expressed in HEK293 cells after 1 hr by scintillation counting; assay type: cell-based
[1] = Cytotoxicity against human SH-SY5Y cells after 72 hrs by MTT assay; assay type: cell-based
In short: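 SH-SY5Y neuroblastoma cells grown in DMEM with 2 mM L-glutamine, streptomycin/penicillin, 1 mM non-essential amino acids, 10% heat-inactivated FBS, 37 °C, 5% CO2. Seeded 2000 cells/well, serum-starved 24 h to synchronise, then exposed to various compound concentrations (<0.1% DMSO) for 72 h; growth read by colorimetric MTT assay; CC50 reported.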

Adenosine receptor A2a, sequence (P29274 whole entry): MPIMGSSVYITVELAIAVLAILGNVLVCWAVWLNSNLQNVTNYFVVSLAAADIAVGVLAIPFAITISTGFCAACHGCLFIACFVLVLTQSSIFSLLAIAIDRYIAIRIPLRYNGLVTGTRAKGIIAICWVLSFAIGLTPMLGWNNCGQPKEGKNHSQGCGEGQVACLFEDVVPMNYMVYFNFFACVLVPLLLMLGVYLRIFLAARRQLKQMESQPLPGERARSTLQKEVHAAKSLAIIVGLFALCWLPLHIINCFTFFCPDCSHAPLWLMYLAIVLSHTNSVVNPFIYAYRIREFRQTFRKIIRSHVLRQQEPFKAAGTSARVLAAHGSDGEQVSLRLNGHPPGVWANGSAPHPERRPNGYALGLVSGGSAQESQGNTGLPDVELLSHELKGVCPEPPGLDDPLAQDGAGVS

Row | Ki (Adenosine receptor A2a) | Structure (SMILES) | CC50 at 72 h [1]
1 | > 200 µM | N=C1N[C@@H](Cc2ccc(O)cc2)CN1Cc1ccccc1 | > 100 µM
2 | > 200 µM | N=C1N(CCN2CCOCC2)C[C@@H]2Cc3ccccc3CN12 | > 100 µM
3 | 35 µM | N=C1N(CCCCc2ccccc2)C[C@@H]2Cc3ccccc3CN12 | > 100 µM
4 | > 200 µM | N=C1N(CCc2ccccn2)C[C@@H]2Cc3ccccc3CN12 | > 100 µM
5 | 64 µM | N=C1N(Cc2ccccc2)C[C@@H]2Cc3ccccc3CN12 | > 100 µM
6 | 44 µM | O=C1[C@@H]2Cc3ccccc3CN2C(=O)N1Cc1ccccc1 | > 100 µM
7 | > 200 µM | CN1C(=N)N(Cc2ccccc2)CC1Cc1ccccc1 (racemic) | > 100 µM

Further lines, the compound ahead of its results:

Row | Structure (SMILES) | Ki (Adenosine receptor A2a) | CC50 at 72 h [1]
8 | CCCCCCN1C[C@@H]2Cc3ccccc3CN2C1=N | > 200 µM | > 100 µM
9 | N=C1N[C@@H](Cc2ccc(F)cc2)CN1Cc1ccccc1 | > 200 µM | > 100 µM
10 | C[C@H]1CN(Cc2ccccc2)C(=N)N1 | > 200 µM | > 100 µM
11 | N=C1N[C@@H](Cc2ccccc2)CN1Cc1ccccc1 | > 200 µM | > 100 µM
12 | COc1ccc(C[C@H]2CN(Cc3ccccc3)C(=N)N2)cc1 | > 200 µM | > 100 µM
13 | N=C1N(Cc2ccccc2)C[C@@H]2CCCCN12 | > 200 µM | > 100 µM
